Test results published in ChEMBL document CHEMBL4000211, “Discovery of novel polycyclic spiro-fused carbocyclicoxindole-based anticancer agents” (Eur J Med Chem, 2017).

Assays:
Format in all cases: functional
HCT-116 [1] = assay: Cell cycle arrest in human HCT116 cells assessed as accumulation at G1 phase at 10 uM after 48 hrs by propidium iodide staining-based flow cytometric method (reference value: 40.75%)
HCT-116 [2] = assay: Cell cycle arrest in human HCT116 cells assessed as accumulation at G1 phase at 10 uM after 24 hrs by propidium iodide staining-based flow cytometric method (reference value: 43.79%)
HCT-116 [3] = assay: Induction of apoptosis in human HCT116 cells assessed as necrotic cells at 12.5 uM after 48 hrs by annexin V-FITC/propidium iodide staining-based flow cytometric method (reference value: 2.29%)
Outline: (§1)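 HCT116 cells seeded at 1×10⁶ cells/mL in 6-well plates for 24 h, then exposed to 0, 7.5, 10 or 12.5 μM for a further 24 h or 48 h. Cells washed twice in PBS, then stained with Annexin V-FITC plus PI (100 μg/mL stock) in binding buffer (10 mM HEPES, pH 7.4, 2.5 mM CaCl₂) for 30 min at room temperature in the dark. Early and late apoptotic fractions gated by flow cytometry.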

HCT-116 [4] = assay: Induction of apoptosis in human HCT116 cells assessed as necrotic cells at 7.5 uM after 24 hrs by annexin V-FITC/propidium iodide staining-based flow cytometric method (reference value: 1.85%); outline: as §1

SMILES: C[C@@H]1Oc2ccc3ccccc3c2[C@@H]2[C@@H]1C=C(C=O)[C@@H](C)[C@]21C(=O)Nc2ccccc21
- Activity (HCT-116 [1]): 82.32%
- Activity (HCT-116 [2]): 75.18%
- Activity (HCT-116 [3]): 5.28%
- Activity (HCT-116 [4]): 1.6%
